ChEMBL document CHEMBL1123113, “"Reverse" and "symmetrical" analogues of actinomycin D: metabolic activation and in vitro and in vivo tumor growth inhibitory activities” (J Med Chem, 1985)
“And” between values parts separate entries of the source, which are not always exact repeats. Identical values can stand only once.

Columns and labels:
Rattus norvegicus [1] = species on record: Rattus norvegicus; assay: (§1) Compound tested for adrenochrome formation in rat hepatic mycrosomal incubation; assay type: functional
In short: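 Adrenochrome assay for superoxide: epinephrine in 0.01 N HCl plus 300 µg of phenobarbital-induced rat liver microsomes at 37 °C. NADPH 0.4 mM was added to the sample side 1 min later, and the rate was read at 480 nm (ε 4.02 mM−1 cm−1). Drugs were at ≤100 µM, made in 150 mM KCl–50 mM Tris, pH 7.4. Percent stimulation is over basal rate, in triplicate.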

Rattus norvegicus [2] = species on record: Rattus norvegicus; assay: (§2) Compound tested for NADPH oxidation in rat hepatic mycrosomal incubation; assay type: functional
In short: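 Phenobarbital-induced male Sprague-Dawley rat liver microsomes were placed in both cuvettes, without epinephrine. NADPH 0.4 mM was added to the sample side only, and absorbance was read at 340 nm. Percent stimulation = (drug rate − basal)/basal × 100. Values are the average ± standard errors of triplicates.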

Mus musculus [3] = assay: In vivo antitumor activity was determined against P388 leukemia mice as number of mice survived after administration of 300 ug/Kg dose of compound; Value represented as no of survivors/ treated = 0/8; assay type: functional
Mus musculus [4] = species on record: Mus musculus; assay: Antitumor activity against B16 melanoma in terms of percentage increase in life span in mice after 65 days; assay type: functional
[5] = Minimum tolerated dose is the lethal dose for 10% normal mice for deaths during 21 days; assay type: ADME, organism-based; settings: mouse, in vivo
In short: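 Tumor-free male BDF1 mice (18–22 g) received a broad dose range ip in 5% dimethyl sulfoxide-saline on days 1, 5 and 9. Deaths were recorded over 21 days. The LD10 (dose killing 10% of animals) was calculated from a plot of log-dose vs. percent mortality.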

Mus musculus [6] = assay: Antitumor activity against P388 leukemia cells in terms of percentage increase in life span in mice at an optimal dose of 300 ug/kg administered ip; assay type: functional
Mus musculus [7] = assay: In vivo antitumor activity was determined against B16 melanoma mice as number of mice survived after administration of 250 ug/Kg dose of compound; Value represented as no of survivors/ treated = 2/9; assay type: functional
Mus musculus [8] = assay: Antitumor activity against P388 leukemia cells in terms of median survival time of mice at an optimal dose of 300 ug/kg administered ip; assay type: functional
P388 [9] = assay: (§3) Inhibition of DNA synthesis was measured as the concentration required to cause 50% reduction (in 1h) in methyl [3H]thymidine incorporation into acid precipitable material using P388 cells; assay type: functional; settings: Mus musculus, read-out: ID50 (the source's name)
In short: (§4)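 P388 cells were exposed for 1 h. IC50 (µM) was taken as 50% reduction of methyl-[3H]thymidine (DNA) or 2-[14C]uridine (RNA) incorporation into acid-precipitable material. The ratio is IC50 DNA divided by IC50 RNA.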

[10] = Therapeutic index ([…]) value of the compound; settings: read-out: TI
In short: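 MED is the dose giving a 45% increase in life span over control in male BDF1 mice implanted ip with 10^6 P388 cells and treated ip on days 1, 5 and 9. MTD is the 21-day LD10 in tumor-free male BDF1 mice (18–22 g), dosed ip on the same days. Both values come from plotted log-dose response data.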

Mus musculus [11] = species on record: Mus musculus; assay: Dose providing an increase in the life span of 45% over control in P388 tumor bearing mice; assay type: functional; settings: read-out: MED
In short: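 MED is the ip dose in mg/kg, given on days 1, 5 and 9 starting 1 day after implantation, that gives a 45% increase in life span over control in P388-bearing mice. It was derived from plotted log-dose response data.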

P388 [12] = assay: (§5) Inhibition of RNA synthesis was measured as the concentration required to cause 50% reduction (in 1h) in 2-[14C]uridine incorporation into acid precipitable material using P388 cells; assay type: functional; settings: Mus musculus, P388, 1 h; read-out: ID50 (the source's name)
CCRF-CEM = assay: Inhibitory dose required for the inhibition of human lymphoblastic leukemia cells(CCRF-CEM); assay type: functional; settings: read-out: ID50 (the source's name)
Mus musculus [13] = assay: Antitumor activity against B16 melanoma in terms of median survival time of mice at an optimal dose of 250 ug/kg administered ip; assay type: functional
[14] = Therapeutic index (MTD/MED) value of the compound; settings: read-out: TI
P388 [15] = assay: as §3; assay type: functional, cell-based; settings: Mus musculus; in short: as §4
P388 [16] = assay: as §5; assay type: functional, cell-based; settings: Mus musculus, P388, 1 h
Rattus norvegicus [17] = species on record: Rattus norvegicus; assay: as §1; assay type: functional; remark: listed apart in the source
In short: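 Superoxide read as adrenochrome from epinephrine (in 0.01 N HCl) with phenobarbital-induced rat liver microsomes (300 µg) at 37 °C; NADPH 0.4 mM added to sample cuvette after 1 min. Rate at 480 nm (ε 4.02 mM-1 cm-1); drug ≤100 µM in 150 mM KCl-50 mM Tris pH 7.4; % stimulation over basal rate; triplicate, mean ± standard error.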

Rattus norvegicus [18] = species on record: Rattus norvegicus; assay: as §2; assay type: functional; remark: listed apart in the source
In short: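 Phenobarbital-induced rat liver microsomes (300 µg), 37 °C, no epinephrine; NADPH 0.4 mM added to sample cuvette only. A340 followed; % oxidation = (1 − A340/A'340)×100 vs cuvette not activated by microsomes; % stimulation = (drug rate − basal rate)/basal rate ×100. Drugs in 150 mM KCl-50 mM Tris pH 7.4; triplicate analyses, mean ± standard error.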

Row | Compound | MTD at 504 h [5] [mg/kg] | selectivity ratio [14] | IC50 (P388 [15]) [nM] | IC50 (P388 [16]) [nM] | other results
1 | CCN(CC)C(=O)c1cc(=O)c(C)c2oc3c(C)c4oc(-c5ccccc5)nc4c(C(=O)N(CC)CC)c3nc1-2 |  |  |  |  | adrenochrome formation (Rattus norvegicus [1]): 2.13 nM min-1 (mg of protein)-1; NADPH oxidation (Rattus norvegicus [2]): 8.9 nM min-1 (mg of protein)-1
2 | Cc1c2oc3c(C)ccc(C(=O)N[C@@H]4C(=O)N[C@H](C(C)C)C(=O)N5CCC[C@H]5C(=O)NCC(=O)N[C@@H](C(C)C)C(=O)O[C@@H]4C)c3nc-2c(C(=O)N[C@@H]2C(=O)N[C@H](C(C)C)C(=O)N3CCC[C@H]3C(=O)NCC(=O)N[C@@H](C(C)C)C(=O)O[C@@H]2C)c(N)c1=O [ACTINOMYCITIN] | 0.25 |  |  |  | Survivors (Mus musculus [3]): 0; ILS (Mus musculus [4]): 48%; ILS at 0.3 mg/kg (Mus musculus [6]): 136%; Survivors (Mus musculus [7]): 2; MST (Mus musculus [8]): 26 days; IC50 (P388 [9]): 1.12 nM; selectivity ratio [10]: 4; adrenochrome formation (Rattus norvegicus [1]): 2.11 nM min-1 (mg of protein)-1 and 2.29 nM min-1 (mg of protein)-1; minimal effective dose (Mus musculus [11]): 0.0625 mg/kg; NADPH oxidation (Rattus norvegicus [2]): 9.11 nM min-1 (mg of protein)-1 and 10.01 nM min-1 (mg of protein)-1; IC50 (P388 [12]): 0.05 nM; IC50 (CCRF-CEM): 50 nM; MST (Mus musculus [13]): 43 range
3 | Cc1c2oc3c(C)c(O)c(N)c(C(=O)N[C@@H]4C(=O)N[C@H](C(C)C)C(=O)N5CCC[C@H]5C(=O)N(C)CC(=O)N(C)[C@@H](C(C)C)C(=O)O[C@@H]4C)c3nc-2c(C(=O)N[C@@H]2C(=O)N[C@H](C(C)C)C(=O)N3CCC[C@H]3C(=O)N(C)CC(=O)N(C)[C@@H](C(C)C)C(=O)O[C@@H]2C)cc1=O | 3.5 | 13 | 5100 | 5100 | 
4 | Cc1c2oc3c(C)c(O)c(N)c(C(=O)N[C@@H]4C(=O)N[C@H](C(C)C)C(=O)N5CCC[C@H]5C(=O)N(C)CC(=O)N(C)[C@@H](C(C)C)C(=O)O[C@@H]4C)c3nc-2c(C(=O)N[C@@H]2C(=O)N[C@H](C(C)C)C(=O)N3CCC[C@H]3C(=O)N(C)CC(=O)N(C)[C@@H](C(C)C)C(=O)O[C@@H]2C)c(N)c1=O | 2.4 | 96 | 1110 | 1150 | 
5 | Cc1c2oc3c(C)c4oc(-c5ccccc5)nc4c(C(=O)N[C@@H]4C(=O)N[C@H](C(C)C)C(=O)N5CCC[C@H]5C(=O)N(C)CC(=O)N(C)[C@@H](C(C)C)C(=O)O[C@@H]4C)c3nc-2c(C(=O)N[C@@H]2C(=O)N[C@H](C(C)C)C(=O)N3CCC[C@H]3C(=O)N(C)CC(=O)N(C)[C@@H](C(C)C)C(=O)O[C@@H]2C)cc1=O | 2 | 10 | 5700 | 3200 | 
6 | Cc1c2oc3c(C)c4oc(-c5ccccc5)nc4c(C(=O)N[C@@H]4C(=O)N[C@H](C(C)C)C(=O)N5CCC[C@H]5C(=O)N(C)CC(=O)N(C)[C@@H](C(C)C)C(=O)O[C@@H]4C)c3nc-2c(C(=O)N[C@@H]2C(=O)N[C@H](C(C)C)C(=O)N3CCC[C@H]3C(=O)N(C)CC(=O)N(C)[C@@H](C(C)C)C(=O)O[C@@H]2C)c(N)c1=O | 1.8 | 60 | 800 | 70 | 
7 | CCN(CC)C(=O)c1c2nc3c(C(=O)N(CC)CC)c(N)c(O)c(C)c3oc-2c(C)c(=O)c1N |  |  |  |  | adrenochrome formation (Rattus norvegicus [17]): 2.13 nM min-1 (mg of protein)-1; NADPH oxidation (Rattus norvegicus [18]): 8.9 nM min-1 (mg of protein)-1
